Active and inactive are the calls of the source. The rule behind the calls is not given here. Residues, ends and D or L forms follow the SMILES beside them. *: point of attachment. Phenylacetyl(4-E-phenylazo) = O=C(Cc1ccc(/N=N/c2ccccc2)cc1)*; X5 = CCN(CC)c1ccc(/N=N/c2ccc(CC(=O)*)cc2)cc1; X2 = CN(C)c1ccc(/N=N/c2ccc(C(=O)*)cc2)cc1
How the values were obtained:
[1] = target: T1, NAD-dependent protein deacetylase sirtuin-2 (Homo sapiens) (UniProt Q8IXJ6); assay: Inhibition of recombinant human SIRT2 demyristoylase activity at 1 uM using p53(Myr)-AMC as substrate measured after 3 hrs in presence of NAD+ and trypsin by fluorescence assay relative to control
T1 sequence (whole entry): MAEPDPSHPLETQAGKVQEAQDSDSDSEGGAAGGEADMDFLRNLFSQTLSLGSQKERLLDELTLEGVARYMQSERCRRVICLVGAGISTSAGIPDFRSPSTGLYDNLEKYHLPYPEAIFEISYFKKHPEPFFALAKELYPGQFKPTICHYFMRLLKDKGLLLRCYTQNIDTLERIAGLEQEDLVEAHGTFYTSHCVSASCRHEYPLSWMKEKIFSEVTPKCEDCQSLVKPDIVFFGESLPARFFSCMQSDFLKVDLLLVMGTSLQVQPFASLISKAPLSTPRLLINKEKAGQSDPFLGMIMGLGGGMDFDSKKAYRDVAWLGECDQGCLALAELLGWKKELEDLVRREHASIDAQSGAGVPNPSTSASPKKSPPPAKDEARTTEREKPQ

[2] = target: T2, NAD-dependent protein deacetylase sirtuin-1 (Homo sapiens) (UniProt Q96EB6); assay: Inhibition of recombinant human C-terminal His6-tagged SIRT1 (Met1 to Ser747 residues) defatty-acylase activity expressed in Escherichia coli at 2 uM using SFP3 as substrate measured at 5 mins interval for 60 mins in presence of NAD+ by fluorescence assay relative to control
T2 sequence (whole entry): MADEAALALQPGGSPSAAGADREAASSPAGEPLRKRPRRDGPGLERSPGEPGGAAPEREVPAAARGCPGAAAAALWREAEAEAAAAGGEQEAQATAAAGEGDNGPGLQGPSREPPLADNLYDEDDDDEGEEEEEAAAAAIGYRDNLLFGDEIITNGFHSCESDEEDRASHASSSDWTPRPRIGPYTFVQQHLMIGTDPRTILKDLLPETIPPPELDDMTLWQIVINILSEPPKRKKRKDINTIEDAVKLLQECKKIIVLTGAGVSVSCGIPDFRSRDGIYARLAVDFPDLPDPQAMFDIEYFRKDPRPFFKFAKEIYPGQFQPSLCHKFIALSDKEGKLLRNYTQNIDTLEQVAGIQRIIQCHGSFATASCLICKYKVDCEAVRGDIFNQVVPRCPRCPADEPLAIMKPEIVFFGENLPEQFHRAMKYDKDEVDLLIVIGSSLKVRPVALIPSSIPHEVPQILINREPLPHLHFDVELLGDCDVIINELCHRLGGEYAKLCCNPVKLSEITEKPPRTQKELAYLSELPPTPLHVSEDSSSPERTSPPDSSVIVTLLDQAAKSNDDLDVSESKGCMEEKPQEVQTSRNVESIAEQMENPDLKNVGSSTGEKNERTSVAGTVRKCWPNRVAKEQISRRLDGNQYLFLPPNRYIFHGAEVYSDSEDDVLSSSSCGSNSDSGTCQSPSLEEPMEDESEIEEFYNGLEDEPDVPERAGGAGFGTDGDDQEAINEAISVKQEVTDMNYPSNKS

[3] = target: T3, NAD-dependent protein deacetylase sirtuin-3, mitochondrial (Homo sapiens) (UniProt Q9NTG7); assay: Inhibition of recombinant human SIRT3 (118 to 399 residues) defatty-acylase activity expressed in Escherichia coli at 2 uM using SFP3 as substrate measured at 5 mins interval for 60 mins in presence of NAD+ by fluorescence assay relative to control
T3 sequence (whole entry): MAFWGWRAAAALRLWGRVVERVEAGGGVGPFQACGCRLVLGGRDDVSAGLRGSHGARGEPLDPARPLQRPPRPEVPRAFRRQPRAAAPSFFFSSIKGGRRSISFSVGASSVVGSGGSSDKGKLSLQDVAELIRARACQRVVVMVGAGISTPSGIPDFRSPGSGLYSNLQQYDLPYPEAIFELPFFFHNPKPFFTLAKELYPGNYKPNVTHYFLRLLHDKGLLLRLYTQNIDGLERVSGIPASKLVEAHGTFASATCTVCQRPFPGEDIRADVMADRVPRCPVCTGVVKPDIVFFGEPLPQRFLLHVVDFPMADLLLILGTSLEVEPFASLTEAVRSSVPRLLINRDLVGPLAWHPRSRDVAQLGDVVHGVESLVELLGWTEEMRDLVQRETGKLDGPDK
In short: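 SIRT3 at 60 nM final with 2.5 μM SFP3 and 500 μM NAD⁺ in Tris-HCl pH 8.0, 150 mM NaCl, 1 mM DTT, 0.05% Triton X-100. Final DMSO 0.2%, or 0.5% for AGK2/NAM. Fluorescence Ex 485/Em 535 nm every 5 min for 60 min at 37 °C. n = 3.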

[4] = target: NAD-dependent protein deacylase sirtuin-6 (Homo sapiens) (UniProt Q8N6T7); assay: Inhibition of recombinant human N-terminal polyhis-tagged SIRT6 (1 to 355 residues) defatty-acylase activity expressed in Escherichia coli at 2 uM using SFP3 as substrate measured at 5 mins interval for 60 mins in presence of NAD+ by fluorescence assay relative to control
Chain of NAD-dependent protein deacylase sirtuin-6 (Homo sapiens) (Q8N6T7 whole entry, the tested form may be a part): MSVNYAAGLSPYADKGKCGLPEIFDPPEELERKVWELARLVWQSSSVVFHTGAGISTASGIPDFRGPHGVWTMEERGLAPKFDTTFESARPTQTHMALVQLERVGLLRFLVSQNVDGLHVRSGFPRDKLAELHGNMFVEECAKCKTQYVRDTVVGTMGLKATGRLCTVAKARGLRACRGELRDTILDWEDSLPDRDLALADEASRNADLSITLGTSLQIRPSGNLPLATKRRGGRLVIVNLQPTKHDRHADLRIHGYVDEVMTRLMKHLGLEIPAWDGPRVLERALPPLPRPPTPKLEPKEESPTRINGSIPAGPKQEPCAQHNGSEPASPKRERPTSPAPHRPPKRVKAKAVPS

[5] = target: T2, NAD-dependent protein deacetylase sirtuin-1 (Homo sapiens); assay: Inhibition of recombinant human C-terminal His6-tagged SIRT1 (Met1 to Ser747 residues) demyristoylase activity expressed in Escherichia coli at 1 uM using p53(Myr)-AMC as substrate measured after 3 hrs in presence of NAD+ and trypsin by fluorescence assay relative to control
In short: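 SIRT1 at 14 nM final with 50 μM p53(Myr)-AMC and 500 μM NAD⁺ in Tris-HCl pH 8.0/NaCl/DTT/Triton buffer, 0.5% DMSO, 3 h at room temperature. Trypsin (100 nM final) plus nicotinamide (1 mM final) then added. Fluorescence Ex 355/Em 460 nm read every 5 min for 20 min at 37 °C. n = 3.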

[6] = target: T3, NAD-dependent protein deacetylase sirtuin-3, mitochondrial (Homo sapiens); assay: Inhibition of recombinant human SIRT3 (118 to 399 residues) demyristoylase activity expressed in Escherichia coli at 1 uM using p53(Myr)-AMC as substrate measured after 3 hrs in presence of NAD+ and trypsin by fluorescence assay relative to control
In short: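 SIRT3 at 120 nM with 50 μM p53(Myr)-AMC and 500 μM NAD⁺ in Tris-HCl pH 8.0/NaCl/DTT/Triton buffer, 0.5% DMSO, 3 h at room temperature. Trypsin (100 nM) plus nicotinamide (1 mM) then added. Fluorescence Ex 355/Em 460 nm every 5 min for 20 min at 37 °C. n = 3.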

[7] = target: T1, NAD-dependent protein deacetylase sirtuin-2 (Homo sapiens); assay: Inhibition of recombinant human SIRT2 defatty-acylase activity at 2 uM using SFP3 as substrate measured at 5 mins interval for 60 mins in presence of NAD+ by fluorescence assay relative to control
[8] = target: T1, NAD-dependent protein deacetylase sirtuin-2 (Homo sapiens); assay: Time-dependent inhibition of recombinant human SIRT2 defatty-acylase activity at 62.5 to 1000 nM using SFP3 as substrate measured at 5 mins interval for 60 mins in presence of NAD+ by fluorescence assay

| inhibition [1] | inhibition [2] | inhibition [3] | inhibition [4] | inhibition [5] | inhibition [6] | inhibition [7] | TDI [8] | SMILES |
| --- | --- | --- | --- | --- | --- | --- | --- | --- |
| – | – | – | 28% | – | – | – | – | CC[C@H](C)[C@H](NC(=O)[C@H](CCCNC(=N)N)NC(C)=O)C(=O)N[C@@H](CCCCNC(=O)Cc1ccc(/N=N/c2ccc(N(CC)CC)cc2)cc1)C(=O)N[C@@H](CCCNC(=N)N)C(=O)N[C@@H](Cc1ccc(O)cc1)C(N)=O (Ac-RIK(X5)RY-NH2) |
| – | – | – | 28% | – | – | – | – | CC[C@H](C)[C@H](NC(C)=O)C(=O)N[C@@H](CCCCNC(=O)Cc1ccc(/N=N/c2ccccc2)cc1)C(=O)N[C@@H](CCCNC(=N)N)C(N)=O |
| – | 22% | – | 13% | 42% | 34% | – | inactive | CC[C@H](C)[C@H](NC(=O)[C@H](CCCNC(=N)N)NC(C)=O)C(=O)N[C@@H](CCCCNC(=O)c1ccc(/N=N/c2ccc(N(C)C)cc2)cc1)C(=O)N[C@@H](CCCNC(=N)N)C(=O)N[C@@H](Cc1ccc(O)cc1)C(N)=O (Ac-RIK(X2)RY-NH2) |

More lines, now with the values behind:

| SMILES | inhibition [1] | inhibition [2] | inhibition [3] | inhibition [4] | inhibition [5] | inhibition [6] | inhibition [7] | TDI [8] |
| --- | --- | --- | --- | --- | --- | --- | --- | --- |
| CC[C@H](C)[C@H](NC(=O)[C@@H](NC(=O)[C@H](CCCCNC(=O)Cc1ccc(/N=N/c2ccccc2)cc1)NC(=O)[C@H](CC(=O)O)NC(=O)[C@H](CO)NC(C)=O)[C@@H](C)O)C(N)=O (Ac-SDK(Phenylacetyl(4-E-phenylazo))TI-NH2) | 17% | 18% | 14% | 2.6% | 31% | 5.6% | – | – |
| C[C@H](NC(=O)[C@H](CCCCNC(=O)Cc1ccc(/N=N/c2ccc(O)cc2)cc1)NC(=O)OCc1ccccc1)C(N)=O | 5.3% | 8.8% | 5.9% | 3.8% | 20% | 2.6% | 18% | – |
| C[C@H](NC(=O)[C@H](CCCCNC(=O)Cc1ccc(/N=N/c2ccc(OCCc3ccccc3)cc2)cc1)NC(=O)OCc1ccccc1)C(N)=O | 2.9% | 2% | 7% | -0.32% | 6.3% | -0.13% | 1.4% | – |
| CC[C@H](C)[C@H](NC(=O)[C@@H](NC(=O)[C@H](CCCCNC(=O)c1ccc(/N=N/c2ccc(N(C)C)cc2)cc1)NC(=O)[C@H](CC(=O)O)NC(=O)[C@H](CO)NC(C)=O)[C@@H](C)O)C(N)=O (Ac-SDK(X2)TI-NH2) | 2% | 8.9% | 10% | 11% | 3.2% | -1.1% | 7.8% | – |

Reference: ChEMBL document CHEMBL4304758, “Development of Peptide-Based Sirtuin Defatty-Acylase Inhibitors Identified by the Fluorescence Probe, SFP3, That Can Efficiently Measure Defatty-Acylase Activity of Sirtuin” (J Med Chem, 2019)
